These results are taken from ChEMBL document CHEMBL2163193, “Meroterpenoid and diphenyl ether derivatives from Penicillium sp. MA-37, a fungus isolated from marine mangrove rhizospheric soil” (J Nat Prod, 2012).

≈ marks a conversion by molar mass, not a printed value.

One data set relates to Micrococcus luteus. In words: Antimicrobial activity against Micrococcus luteus by broth microdilution method. The class given is functional. Put shortly: (§1)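 Broth microdilution run per a cited literature method, with chloromycetin as the positive control. The read-out is the MIC in μg/mL.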
In another data set the test system is Escherichia coli. In words: Antimicrobial activity against Escherichia coli by broth microdilution method. In kind it is functional. Put shortly: as §1
Data set [1] can be described thus: Toxicity against brine shrimp. In kind it is organism-based. The conditions noted are these: artemia, in vivo; read-out: LD50 (the source's name). Put shortly:
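Brine shrimp lethality follows a literature procedure, with DMSO as the negative control and colchicine as the positive control. Lethality is expressed as LD50 in μM.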

Regarding `COc1c(C(CC(C)C)OC)ccc(Oc2c(O)cc(C)cc2CO)c1C(=O)O` (stereo unspecified), the MIC in the data set on Micrococcus luteus is 256 µg/mL (≈ 633 µM); against Escherichia coli, 32 µg/mL (≈ 79.1 µM).

With `O=C(N[C@H](CO)[C@H](O)c1ccc([N+](=O)[O-])cc1)C(Cl)Cl` [CHLORAMPHENICOL], the minimum inhibitory concentration (MIC) in the data set on Micrococcus luteus and against Escherichia coli was 4 µg/mL (≈ 12.4 µM) in each case.

For the compound `COc1c([C@@H](O)CC(C)C)ccc2c1C(=O)OCc1cc(C)cc(O)c1O2` [PENICILLIDE], the LC50 in data set [1] came to 158 µM.

With `C=C(C)/C=C/c1ccc2c(c1OC)C(=O)OCc1cc(C)cc(O)c1O2`, the LC50 in data set [1] stood at 136 µM.

As to `COC(=O)[C@]12C(=O)[C@H](C)O[C@@H]3OC(=O)[C@](C)(C[C@H]4[C@]5(CO5)C5=CC(=O)OC(C)(C)C5=CC[C@@]41C)[C@@H]32` [BERKELEYACETAL B], the LC50 in data set [1] worked out at 160 µM.

`CC(=O)OCc1cc(C)cc(O)c1Oc1ccc(CC=C(C)C)c(O)c1C(=O)O`: the values for the MIC against Micrococcus luteus and in the data set on Escherichia coli were 64 µg/mL (≈ 160 µM) and 16 µg/mL (≈ 40 µM), respectively.

For `COc1c(/C=C/C(C)(C)OC)ccc2c1C(=O)OCc1cc(C)cc(O)c1O2`, the LC50 in data set [1] amounted to 72.6 µM.

For `COc1cc2c(c(OC)c1OC)-c1ccc(OC)c(=O)cc1[C@@H](NC(C)=O)CC2` [COLCHICINE], the LC50 in data set [1] was 71.1 µM.

As a reminder, the MIC is the lowest concentration that inhibits growth of the organism.
